Reference: ChEMBL document CHEMBL4177752, “Discovery of Novel Schizocommunin Derivatives as Telomeric G-Quadruplex Ligands That Trigger Telomere Dysfunction and the Deoxyribonucleic Acid (DNA) Damage Response” (J Med Chem, 2018)
Calls of active or inactive are those of the source. The rule behind the calls is not given here.

Assays:
SiHa [1] = assay: Induction of telomeric G-quadruplex DNA formation in human SiHa cells assessed as increase in colocalization of BG4/TRF2 foci per nucleus at 2 uM after 24 hrs by DAPI staining-based immunofluorescence method; format: cell-based
Method in brief: (§1)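 Cells were treated 24 h with 2 µM compound or 0.1% DMSO, then fixed (4% paraformaldehyde), permeabilized (0.5% Triton X-100) and blocked (5% goat serum). Staining used BG4 (80 ng/µL, 37 °C 3 h) with anti-FLAG, and/or γ-H2AX, TRF2 or POT1 antibodies at 4 °C overnight. Alexa 488/555 secondaries and DAPI followed. Foci or co-localized foci per nucleus were counted by confocal microscopy; mean ± SEM, two-tailed unpaired t test.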

Quadruplex DNA [2] = assay: Stabilization of F21T telomeric G-quadruplex DNA (unknown origin) assessed as change in melting temperature at 1 uM by FRET assay; format: nucleic-acid assay
Method in brief: (§2)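 FRET melting: 0.2 µM F21T or F10T (FAM/TAMRA-labelled), with or without 1.0 µM ligand, in 10 mM Tris-HCl pH 7.4 with 60 mM KCl. Excitation 470 nm, emission 530 nm, read every 1 °C from 37–99 °C at 1 °C/min with a 30 s hold. ΔTm = Tm(DNA+ligand) − Tm(DNA).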

[3] = Stabilization of F10T hairpin duplex DNA (unknown origin) assessed as change in melting temperature at 1 uM by FRET assay; method in brief: as §2
Quadruplex DNA [4] = assay: Stabilization of F21T telomeric G-quadruplex DNA (unknown origin) at 1 uM in presence of non-fluorescent duplex DNA ds26 by FRET assay; format: nucleic-acid assay
Method in brief: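 Competition FRET: 0.2 µM F21T with 1 µM ligand, plus or minus unlabelled duplex ds26 at 3 µM (15-fold) or 10 µM (50-fold), in 10 mM Tris-HCl pH 7.4 with 60 mM KCl. Melting monitored at 470/530 nm over 37–99 °C.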

A549 = assay: Antiproliferative activity against human A549 cells after 48 hrs by MTT assay; format: functional, cell-based; conditions: A549, 48 h
Method in brief: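 Cells seeded at 5.0×10^3 per well and exposed to a range of compound concentrations for 48 h. MTT (2.5 mg/mL solution) was then added for 4 h, formazan was dissolved in DMSO, and OD was read at 570 nm. HL-60 was grown in RPMI-1640 with 10% FBS, the other lines in DMEM with 10% FBS, at 37 °C and 5% CO2. Triplicates; IC50 taken from mean OD versus concentration curves.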

Quadruplex DNA [5] = assay: Stabilization of telomeric G-quadruplex DNA in human SiHa cells assessed as delocalization of POT1 from TRF2 foci at 2 uM after 24 hrs by DAPI staining-based double immunofluorescence method; format: cell-based; method in brief: as §1
Quadruplex DNA [6] = assay: Stabilization of telomeric G-quadruplex DNA in human SiHa cells assessed as reduction of POT1/TRF2 co-localized foci per nucleus at 2 uM after 24 hrs by DAPI staining-based double immunofluorescence method; format: cell-based; method in brief: as §1
Quadruplex DNA [7] = assay: Stabilization of telomeric G-quadruplex DNA in human SiHa cells assessed as increase in phosphorylated ATR expression after 48 hrs by Western blot method; format: cell-based
Method in brief: (§3)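 SiHa cells were treated with compound for 48 h and lysed in RIPA buffer. 20 µg protein was run on 10% SDS-PAGE and transferred to PVDF. Blots were blocked in 3% BSA, probed with primary antibodies (1:1,000, 4 °C 16 h) for p-ATR, p-CHK1 and p-P53, then secondaries (1:2,000, 2 h at room temperature).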

Quadruplex DNA [8] = assay: Stabilization of telomeric G-quadruplex DNA in human SiHa cells assessed as increase in phosphorylated p53 expression after 48 hrs by Western blot method; format: cell-based; method in brief: as §3
Quadruplex DNA [9] = assay: Stabilization of telomeric G-quadruplex DNA in human SiHa cells assessed as levels of metaphase chromosome having at least one telomere end loss at 1 uM after 48 hrs by Tamra-OO-[TTAGGG]3 PNA probe and DAPI staining-based FISH assay relative to control; format: cell-based
Method in brief: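 Metaphase spreads from SiHa cells treated 48 h with 1 µM compound or 0.1% DMSO were hybridized with a telomeric PNA probe and counterstained with DAPI. The share of chromosomes with at least one telomere-free end was scored; mean ± SEM, two-tailed unpaired t test.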

SiHa [10] = assay: Cell cycle arrest in human SiHa cells assessed as accumulation at G2/M phase at 1 uM after 12 hrs by propidium iodide staining-based flow cytometric method; format: functional
Method in brief: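 SiHa or U2OS cells (2.0×10^5 per well) were treated with compound or DMSO for 12 h, fixed in ice-cold 70% ethanol overnight, and stained with 50 µg/mL PI plus RNase A for 30 min at room temperature in the dark. 10,000 events were collected by flow cytometry to give the phase distribution.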

SiHa [11] = assay: Antiproliferative activity against human SiHa cells assessed as decrease in colony formation at 0.125 to 0.5 uM after 12 days by crystal violet staining-based assay; format: functional, cell-based
SiHa [12] = assay: Antitumor activity against human SiHa cells xenografted in BALB/C-nu/nu mouse assessed as tumor growth inhibition at 10 mg/kg, ip administered daily for 3 weeks measured post last dose relative to vehicle-treated control; format: functional; conditions: 504 h, read-out: TGI
Method in brief: (§4)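 SiHa cells (1×10^7 per 100 µL, serum-free DMEM) were injected subcutaneously. Grown tumors were divided into pieces and implanted into BALB/C-nu/nu mice. Caliper volume (1/2 × L × W²) and body weight were recorded daily; tumors were weighed at the end.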

SiHa [13] = assay: Antitumor activity against human SiHa cells xenografted in BALB/C-nu/nu mouse assessed as tumor growth inhibition at 20 mg/kg, ip administered daily for 3 weeks measured post last dose relative to vehicle-treated control; format: functional; conditions: 504 h, read-out: TGI; method in brief: as §4
Mus musculus = assay: Toxicity in BALB/C-nu/nu mouse xenografted with human SiHa cells assessed as decrease in body weight at 10 to 20 mg/kg, ip administered daily for 3 weeks measured everyday during compound dosing; format: organism-based; conditions: in vivo, 504 h; method in brief: as §4

In the case of `CN(C)CCCNc1cc2nc(/C=C3\C(=O)Nc4cc(N5CCN(C)CC5)ccc43)[nH]c(=O)c2cc1F`, the Activity (SiHa [1]) is reported as “Active”, the ΔTm (Quadruplex DNA [2]) is reported as 23.5 °C and the ΔTm [3] is reported as 0.1 °C. For the same compound, the Activity (Quadruplex DNA [4]) was “Active”, the IC50 (A549) was 9.1 µM and the Activity (Quadruplex DNA [5]) was “Active”. For the same compound, the Activity (Quadruplex DNA [6]) was “Active”, the Activity (Quadruplex DNA [7]) was “Dose-dependent effect” and the Activity (Quadruplex DNA [8]) was “Dose-dependent effect”. For the same compound, the Activity (Quadruplex DNA [9]) was 31%, the Activity (SiHa [10]) was “Active” and the Activity (SiHa [11]) was “Active”. The inhibition in vivo at 10 mg/kg (SiHa [12]) was 29%, the inhibition in vivo at 20 mg/kg (SiHa [13]) was 65.2% and the Activity (Mus musculus) was “Non-Toxic”.
